# Source: ChEMBL document CHEMBL4261486, “2-Arylaminobenzothiazole-arylpropenone conjugates as tubulin polymerization inhibitors” (Medchemcomm, 2017)
# Activity calls are given as the source filed them. The rule behind the calls is not given here.
# Experiments:
# MIA PaCa-2 = experiment: Antiproliferative activity against human MIAPaCa2 cells after 48 hrs by sulforhodamine B assay; type: functional, cell-based; settings: MIA PaCa-2, 48 h
# How it was run: (§1)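 Cells grown in DMEM with 10% FBS at 37 °C under 5% CO2. Plated cells were allowed 24 h before drug, then exposed continuously for 48 h at 0.01, 0.1, 1, 10 and 100 μM. Monolayers were fixed with cold 10% TCA for 1 h at 4 °C and stained with 0.057% SRB in 1% acetic acid for 30 min. Bound dye was read at 510 nm. IC50 is the 50% growth-inhibitory concentration, using time-zero and control readings.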
# HeLa [1] = experiment: Antiproliferative activity against human HeLa cells after 48 hrs by sulforhodamine B assay; type: functional, cell-based; how it was run: as §1
# Tubulin (Homo sapiens) [2] = molecular target: T1, Tubulin (Homo sapiens) (UniProt P68371+Q9H4B7+P0DPH7+P68366+Q13509+Q71U36+P04350+Q3ZCM7+P07437+P68363+Q9BQE3+Q6PEY2+Q13885+Q9BVA1+Q9BUF5); experiment: Inhibition of tubulin polymerization in human HeLa cells assessed as increase of tubulin in soluble fraction at 3 uM after 24 hrs by Western blot analysis; type: cell-based
# How it was run: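 HeLa cells, 1 × 10^5 per well, were treated for 24 h (3 μM for test conjugates). The soluble fraction was extracted with warm PIPES/Triton lysis buffer for 3 min at 30 °C, and the remaining polymerized fraction was taken in Laemmli buffer. Equal volumes were run by SDS-10% PAGE and immunoblotted for α-tubulin (1:2000) with HRP secondary and ECL detection.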
# HeLa [3] = experiment: Induction of reactive oxygen species generation in human HeLa cells at 1 uM after 24 hrs by carboxy-DCFH-DA staining based fluorescence microscopic analysis; type: functional, cell-based
# How it was run: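 Cells were treated with 1 μM for 24 h, then loaded with carboxy-DCFH-DA (10 μM) for 30 min at room temperature in the dark. They were resuspended in PBS at 5 × 10^4 cells per mL. DCF fluorescence was read by spectrofluorometer (ex 488 / em 525 nm per methods; 485/535 nm per legend), and images were taken by fluorescence microscopy.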
# [4] = Inhibition of bovine brain tubulin polymerization pretreated followed by GTP addition measured at 1 min interval for 1 hr by fluorescence reporter based assay; set-up: species or system Bos taurus
# How it was run: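 Bovine brain tubulin (2 mg/mL) was pre-incubated with compound at 1, 2, 3, 4 and 5 μM. The buffer was PEM (80 mM PIPES, 0.5 mM EGTA, 2 mM MgCl2, pH 6.9) with 10 μM fluorescent reporter and 1 mM GTP at 37 °C. Fluorescence (ex 360 / em 420 nm) was read every min for 1 h. IC50 was derived from these concentrations.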
# A549 = experiment: Antiproliferative activity against human A549 cells after 48 hrs by sulforhodamine B assay; type: functional, cell-based; settings: A549, 48 h; how it was run: as §1
# Tubulin (Homo sapiens) [5] = molecular target: T1, Tubulin (Homo sapiens); experiment: Inhibition of tubulin polymerization in human HeLa cells assessed as appearance of rounded microtubule at 3 uM after 24 hrs by DAPI staining based confocal microscopic analysis; type: cell-based
# How it was run: (§2)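 HeLa cells on coverslips were exposed to 3 μM for 24 h and fixed in 3.5% formaldehyde in PBS. They were permeabilized with Triton X-100/Tween-20 and blocked in 2% BSA. Primary antitubulin antibody (1:200) was applied for 4 h, then FITC anti-mouse secondary (1:500) for 1 h. Nuclei were counterstained with DAPI and imaged by confocal microscopy at 60×, with a DMSO control.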
# Tubulin (Homo sapiens) [6] = molecular target: T1, Tubulin (Homo sapiens); experiment: Inhibition of tubulin polymerization in human HeLa cells assessed as appearance of irregular microtubule at 3 uM after 24 hrs by DAPI staining based confocal microscopic analysis; type: cell-based; how it was run: as §2
# MDA-MB-231 = experiment: Antiproliferative activity against human MDA-MB-231 cells after 48 hrs by sulforhodamine B assay; type: functional, cell-based; settings: MDA-MB-231, 48 h; how it was run: as §1
# HeLa [7] = experiment: Induction of mitochondrial membrane potential loss in human HeLa cells assessed as collapse of the mitochondrial membrane potential at 1 uM after 24 hrs by Rh-123 staining based spectrofluorimetric method relative to control; type: functional
# How it was run: (§3)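 HeLa cells, seeded at 5 × 10^5 cells per mL overnight, were exposed to 1 μM for 24 h. Cells were trypsinized and incubated in PBS with Rhodamine-123 (10 μg/mL) for 30 min at room temperature, then washed. Fluorescence was read on a spectrofluorometer relative to control. Data are mean ± SD of three independent experiments.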
# HeLa [8] = experiment: Induction of cyclin-B1 mRNA expression in human HeLa cells by qRT-PCR analysis; type: functional, cell-based
# HeLa [9] = experiment: Induction of apoptosis in human HeLa cells assessed as appearance of condensed nuclei at 1 uM after 24 hrs by Hoechst […] staining based fluorescence microscopic analysis; type: functional, cell-based
# How it was run: (§4)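 HeLa cells, 5 × 10^4 per well, were allowed 24 h to adhere. They were then exposed to 1 μM for 24 h at 37 °C and fixed in 4% paraformaldehyde for 10 min at 4 °C. Staining was with Hoechst […] at 5 μg/mL for 30 min at room temperature. Nuclear morphology was scored by fluorescence microscopy (ex 350, em 460 nm).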
# Tubulin (Homo sapiens) [10] = molecular target: T1, Tubulin (Homo sapiens); experiment: Inhibition of tubulin polymerization in human HeLa cells assessed as disruption of microtubule organization at 3 uM after 24 hrs by DAPI staining based confocal microscopic analysis; type: cell-based; how it was run: as §2
# HeLa [11] = experiment: Cell cycle arrest in human HeLa cells assessed as accumulation at G2/M phase at 3 uM after 24 hrs by propidium iodide staining based flow cytometry (reference value: 33.4%); type: functional
# HeLa [12] = experiment: Upregulation of cyclin-B1 expression in human HeLa cells at 3 uM after 24 hrs by Western blot analysis; type: functional, cell-based
# How it was run: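 HeLa cells were treated with 3 μM for 24 h, with a DMSO vehicle control. Cyclin B1 protein was detected by immunoblot with tubulin as loading control.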
# HeLa [13] = experiment: Induction of apoptosis in human HeLa cells assessed as appearance of condensed nuclei after 24 hrs by Hoechst […] staining based fluorescence microscopic analysis; type: functional, cell-based; how it was run: as §4
# HeLa [14] = experiment: Induction of mitochondrial membrane potential loss in human HeLa cells at 1 uM after 24 hrs by Rh-123 staining based spectrofluorimetric method relative to control; type: functional; how it was run: as §3
IC50 (MIA PaCa-2) [nM],IC50 (HeLa [1]) [nM],inhibition (Tubulin (Homo sapiens) [2]),IC50 [4] [nM],IC50 (A549) [nM],inhibition (Tubulin (Homo sapiens) [5]),inhibition (Tubulin (Homo sapiens) [6]),IC50 (MDA-MB-231) [nM],inhibition (Tubulin (Homo sapiens) [10]),SMILES,Activity (HeLa [3]),Activity (HeLa [7]) [%],Activity (HeLa [8]),Activity (HeLa [9]),Activity (HeLa [11]) [%],Activity (HeLa [12]),Activity (HeLa [13]),Activity (HeLa [14]) [%]
1300,500,Active,2200,900,Active,Active,1100,Active,COc1ccc2nc(-c3ccc(N/C=C\C(=O)c4ccc(OC)c(F)c4)cc3)sc2c1,Active,40,Active,Active,88.7,Active,–,–
2300,600,Active,2900,1400,Active,Active,2000,Active,COc1ccc2nc(-c3ccc(N/C=C\C(=O)c4ccc(OC)c(F)c4)c(C)c3)sc2c1,Active,–,Active,Active,86.1,Active,–,30

SMILES,IC50 (MIA PaCa-2) [nM],IC50 (HeLa [1]) [nM],inhibition (Tubulin (Homo sapiens) [2]),IC50 [4] [nM],IC50 (A549) [nM],inhibition (Tubulin (Homo sapiens) [5]),inhibition (Tubulin (Homo sapiens) [6]),IC50 (MDA-MB-231) [nM],inhibition (Tubulin (Homo sapiens) [10]),Activity (HeLa [3]),Activity (HeLa [7]) [%],Activity (HeLa [8]),Activity (HeLa [9]),Activity (HeLa [11]) [%],Activity (HeLa [12]),Activity (HeLa [13]),Activity (HeLa [14]) [%]
COC(=O)Nc1nc2cc(C(=O)c3cccs3)ccc2[nH]1 [NOCODAZOLE],910,840,–,1800,820,–,–,710,–,Active,–,–,–,87.5,–,Active,–
